# Assay results as given in publication PMC12166256 (Clinical Pharmacology and Therapeutics, 2025).
# Marks after values point to notes of the source that are not given here.
# Experiments:
# [1] = Food effect study: plasma pharmacokinetics; type: in vivo, human; details: for AUC (0 to infinity), geometric mean / AUC (0 to infinity), mean ± SD / C max, geometric mean / C max, mean ± SD / t 1/2z, geometric mean / t 1/2z, mean ± SD / t lag, median / t max, median: 200 mg single dose
# [2] = SAD study: plasma pharmacokinetics; type: in vivo, human; details: for plasma concentrations: SAD 5 mg, below the LLOQ
# Procedure, shortened: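 Healthy males aged 18–55 got single oral doses in six SAD cohorts (5–600 mg), 6 active and 2 placebo per cohort, all fasted. Plasma was drawn pre-dose and at 1, 2, 3, 4, 6, 8, 12, 18, 24, 36, 48, 60 and 72 h; 96 h only for dose levels 4–6. LC–MS/MS, LLOQ 2 ng/mL. Non-compartmental parameters; AUC excluded when extrapolation exceeded 30%.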
# sTNFα = sTNFα (Homo sapiens, UniProt P01375); experiment: sTNFα target occupancy, ex vivo zymosan stimulation of blood, ELISA; type: in vivo
# Chain of sTNFα (P01375 77-233 limits assumed): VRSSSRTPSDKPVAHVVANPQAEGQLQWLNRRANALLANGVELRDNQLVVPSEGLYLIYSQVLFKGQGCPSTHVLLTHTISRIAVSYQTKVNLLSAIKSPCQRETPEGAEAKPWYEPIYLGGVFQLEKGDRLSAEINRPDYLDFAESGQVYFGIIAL
# Procedure, shortened: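 Blood came from the 400 and 600 mg single-dose cohorts (pre-dose and 3 h post-dose) and all multiple-dose cohorts (pre-dose Day 1; pre-dose and 3 h Day 14). It was stimulated ex vivo with zymosan. ELISA measured total and compound-occupied TNFα to derive percent occupancy and percent change from baseline, summarised descriptively by group and time point.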
compound,measurement,setting,value
CN1C(=O)c2cccc(OC(F)F)c2[C@H]2C[C@@H]1c1nc3ccc(-c4cnc(C5(N)CCC5)nc4)cc3n12 [Balinatunfib],AUC higher in the fed state than in the fasted state,[1]; 200 mg,18%
same,AUClast higher in the fed state than in the fasted state,[1]; 200 mg,16%
same,C max higher in the fed state than in the fasted state,[1]; 200 mg,14%
same,"delay of maximum plasma concentrations, fed compared to fasted",[1]; 200 mg,1 h
same,"AUC (0 to infinity), geometric mean",[1]; fasted,"(2,010) [26] ng·h/mL"
same,"AUC (0 to infinity), mean ± SD",[1]; fasted,"2,060 ± 539 ng·h/mL"
same,"C max, geometric mean",[1]; fasted,(119) [32] ng/mL
same,"C max, mean ± SD",[1]; fasted,123 ± 39.5 ng/mL
same,"t 1/2z, geometric mean",[1]; fasted,(21.9) [23] h
same,"t 1/2z, mean ± SD",[1]; fasted,22.5 ± 5.23 h
same,"t lag, median",[1]; fasted,0.00 h
same,"t max, median",[1]; fasted,3.00 h
same,"AUC (0 to infinity), geometric mean",[1]; fed,"(2,340) [33] ng·h/mL"
same,"AUC (0 to infinity), mean ± SD",[1]; fed,"2,430 ± 815 ng·h/mL"
same,"C max, geometric mean",[1]; fed,(132) [35] ng/mL
same,"C max, mean ± SD",[1]; fed,138 ± 48.1 ng/mL
same,"t 1/2z, geometric mean",[1]; fed,(27.3) [18] h
same,"t 1/2z, mean ± SD",[1]; fed,27.6 ± 4.84 h
same,"t lag, median",[1]; fed,0.00 h
same,"t max, median",[1]; fed,4.00 h
same,"AUC geometric mean ratio, point estimate","[1]; 200 mg, fed vs. fasted",1.18
same,"AUClast geometric mean ratio, point estimate","[1]; 200 mg, fed vs. fasted",1.16
same,"C max geometric mean ratio, point estimate","[1]; 200 mg, fed vs. fasted",1.14
same,effect of food on the PK characteristics,[1]; high-fat meal,no relevant effects
same,plasma concentrations,[2],< 2 ng/mL
same,plasma concentrations,[2]; listed as balinatunfib,"In the SAD study, all doses were administered under fasted conditions. The PK parameters were not calculable for any participant receiving a single dose of 5 mg balinatunfib, as all concentrations were below the LLOQ (2 ng/mL)."
same,"C max, geometric mean",[2]; SAD 20 mg fasted,(5.12) [24] ng/mL
same,"C max, mean ± SD",[2]; SAD 20 mg fasted,5.25 ± 1.24 ng/mL
same,"t last, median",[2]; SAD 20 mg fasted,18.05 h
same,"t max, median",[2]; SAD 20 mg fasted,5.00 h
same,"AUC (0 to infinity), mean","[2]; SAD 20 mg fasted, n = 1",101 ^b ± NC ng·h/mL
same,"t 1/2z, geometric mean","[2]; SAD 20 mg fasted, n = 5",(13.6) [48] h
same,"t 1/2z, mean","[2]; SAD 20 mg fasted, n = 5",15.0 ^c ± 7.21 h
same,"AUC (0 to infinity), geometric mean",[2]; SAD 60 mg fasted,(409) [25] ng·h/mL
same,"AUC (0 to infinity), mean ± SD",[2]; SAD 60 mg fasted,420 ± 103 ng·h/mL
same,"C max, geometric mean",[2]; SAD 60 mg fasted,(20.5) [24] ng/mL
same,"C max, mean ± SD",[2]; SAD 60 mg fasted,21.0 ± 5.08 ng/mL
same,"t 1/2z, geometric mean",[2]; SAD 60 mg fasted,(20.9) [28] h
same,"t 1/2z, mean ± SD",[2]; SAD 60 mg fasted,21.6 ± 6.14 h
same,"t last, median",[2]; SAD 60 mg fasted,48.00 h
same,"t max, median",[2]; SAD 60 mg fasted,2.50 h
same,"AUC (0 to infinity), geometric mean",[2]; SAD 180 mg fasted,"(2,330) [32] ng·h/mL"
same,"AUC (0 to infinity), mean ± SD",[2]; SAD 180 mg fasted,"2,450 ± 782 ng·h/mL"
same,"C max, geometric mean",[2]; SAD 180 mg fasted,(117) [36] ng/mL
same,"C max, mean ± SD",[2]; SAD 180 mg fasted,122 ± 43.7 ng/mL
same,"t 1/2z, geometric mean",[2]; SAD 180 mg fasted,(27.1) [17] h
same,"t 1/2z, mean ± SD",[2]; SAD 180 mg fasted,27.4 ± 4.74 h
same,"t last, median",[2]; SAD 180 mg fasted,96.21 h
same,"t max, median",[2]; SAD 180 mg fasted,2.50 h
same,"AUC (0 to infinity), geometric mean",[2]; SAD 400 mg fasted,"(4,220) [49] ng·h/mL"
same,"AUC (0 to infinity), mean ± SD",[2]; SAD 400 mg fasted,"4,580 ± 2,240 ng·h/mL"
same,"C max, geometric mean",[2]; SAD 400 mg fasted,(261) [49] ng/mL
same,"C max, mean ± SD",[2]; SAD 400 mg fasted,285 ± 139 ng/mL
same,"t 1/2z, geometric mean",[2]; SAD 400 mg fasted,(24.0) [26] h
same,"t 1/2z, mean ± SD",[2]; SAD 400 mg fasted,24.7 ± 6.47 h
same,"t last, median",[2]; SAD 400 mg fasted,96.16 h
same,"t max, median",[2]; SAD 400 mg fasted,3.00 h
same,"AUC (0 to infinity), geometric mean",[2]; SAD 600 mg fasted,"(8,900) [37] ng·h/mL"
same,"AUC (0 to infinity), mean ± SD",[2]; SAD 600 mg fasted,"9,640 ± 3,540 ng·h/mL"
same,"C max, geometric mean",[2]; SAD 600 mg fasted,(483) [39] ng/mL
same,"C max, mean ± SD",[2]; SAD 600 mg fasted,525 ± 206 ng/mL
same,"t 1/2z, geometric mean",[2]; SAD 600 mg fasted,(23.9) [22] h
same,"t 1/2z, mean ± SD",[2]; SAD 600 mg fasted,24.4 ± 5.43 h
same,"t last, median",[2]; SAD 600 mg fasted,96.01 h
same,"t max, median",[2]; SAD 600 mg fasted,3.00 h
same,"sTNFα occupancy, mean","sTNFα; MAD 100 mg BID, D14 0 h",103.1%
same,"sTNFα occupancy, median","sTNFα; MAD 100 mg BID, D14 0 h",104.0%
same,"sTNFα occupancy, mean","sTNFα; MAD 100 mg BID, D14 3 h",104.9%
same,"sTNFα occupancy, median","sTNFα; MAD 100 mg BID, D14 3 h",105.3%
same,"sTNFα occupancy, mean","sTNFα; MAD 100 mg QD, D14 0 h",95.0%
same,"sTNFα occupancy, median","sTNFα; MAD 100 mg QD, D14 0 h",96.8%
same,"sTNFα occupancy, mean","sTNFα; MAD 100 mg QD, D14 3 h",97.2%
same,"sTNFα occupancy, median","sTNFα; MAD 100 mg QD, D14 3 h",98.4%
same,"sTNFα occupancy, mean","sTNFα; MAD 200 mg BID, D14 0 h",101.1%
same,"sTNFα occupancy, median","sTNFα; MAD 200 mg BID, D14 0 h",101.8%
same,"sTNFα occupancy, mean","sTNFα; MAD 200 mg BID, D14 3 h",105.2%
same,"sTNFα occupancy, median","sTNFα; MAD 200 mg BID, D14 3 h",106.6%
same,"sTNFα occupancy, mean","sTNFα; MAD 300 mg BID, D14 0 h",101.3%
same,"sTNFα occupancy, median","sTNFα; MAD 300 mg BID, D14 0 h",101.8%
same,"sTNFα occupancy, mean","sTNFα; MAD 300 mg BID, D14 3 h",99.8%
same,"sTNFα occupancy, median","sTNFα; MAD 300 mg BID, D14 3 h",102.8%
same,sTNFα target occupancy,"sTNFα; SAD 400 mg and 600 mg cohorts, 3 hours after dosing",~ 100%
same,"sTNFα occupancy, mean","sTNFα; SAD 400 mg, D1 3 h",102.2%
same,"sTNFα occupancy, median","sTNFα; SAD 400 mg, D1 3 h",105.3%
same,"sTNFα occupancy, mean","sTNFα; SAD 600 mg, D1 3 h",109.3%
same,"sTNFα occupancy, median","sTNFα; SAD 600 mg, D1 3 h",109.2%
